The list is not random: actives were taken first. Their share in the collection is about 5.2%.
PfM18AAP inh-1 = PfM18AAP enzyme inhibition; recombinant PfM18AAP, H-Glu-NHMec fluorogenic cleavage; inhibition, % at 7.35 µM; 290,000 tested, 1.2% active; AID 1822;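 active means inhibition above the campaign mean inhibition over all tested compounds plus 3 SD, cut at about 28% in these data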
ZTA DNA inh = blocks Epstein-Barr virus ZTA, an EBNA-1 counter-screen; P03206; ZTA-DNA binding, fluorescence polarization; inhibition, % at 11 µM; 320,000 tested, 0.15% active; AID 2234; in the data active means inhibition above about 33%
EBNA-1 inhibitor = blocks EBNA-1 binding to DNA; AID 1950; 300,000 tested, 0.34% active; EBNA-1 DNA binding, fluorescence polarization; inhibition, % at 14.8 µM; in the data active means inhibition above about 28%
ALR inh = blocks human ALR sulfhydryl oxidase activity; P55789; purified ALR, DTT oxidation, H2O2 HRP-luminol luminescence; 290,000 tested, 3.8% active; inhibition, % (test concentration not listed); AID 485317;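 active means mean replicate inhibition above about 79%, with every replicate also reaching it, limit read from the data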
Target sequence (P55789 whole entry, looked up): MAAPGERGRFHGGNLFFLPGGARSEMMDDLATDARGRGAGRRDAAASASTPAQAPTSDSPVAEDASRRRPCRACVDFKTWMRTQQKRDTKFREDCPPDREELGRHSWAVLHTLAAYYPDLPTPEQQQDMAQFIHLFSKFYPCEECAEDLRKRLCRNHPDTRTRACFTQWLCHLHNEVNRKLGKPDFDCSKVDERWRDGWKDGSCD
core dimer inh = HCV core protein dimerization inhibition | TR-FRET GST/Flag-core106 dimerization, 1536-well | inhibition, % at 5 µM | 300,000 tested, 0.33% active;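 active means inhibition above the mean of all tested compounds plus 3 SD, set per screening campaign, cut at about 45% in these data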
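Material: GST/Flag-tagged HCV core106 proteins. Incubation: 4 h, 22.5 °C incubation. Read-out basis: inhibition (%) from 671 over 617 nm ratio. Measured by: TR-FRET, excitation 340 nm, emission 617 and 671 nm.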
NS3 helicase inh = inhibitors of Hepatitis C virus NS3 helicase; NS3 helicase DNA unwinding, Cy5 molecular beacon fluorescence; inhibition, % at 10.9 µM; 290,000 tested, 0.56% active; AID 1800;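 active means inhibition above the mean of all tested compounds plus 3 SD, set per campaign, cut at about 35% in these data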
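Test system: hepatitis C virus NS3 helicase domain fragment enzyme. Also added: annealed dual-labelled DNA beacon duplex, ATP-started. Timing: 60 min unwinding reaction at 25 °C after ATP addition. Technique: Cy5 fluorescence. Measure: % inhibition of unwinding.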
PfM18AAP inh-2 = PfM18AAP inhibition, confirmation; inhibition, % at 7.35 µM; AID 2170; recombinant PfM18AAP, H-Glu-NHMec fluorogenic cleavage; 2,400 tested, 28% active; shares compounds with PfM18AAP inh-1;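 active means mean inhibition over replicate wells above the hit cutoff set for the earlier primary screen, cut at about 29% in these data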
CTSL1 confirm = counter-screen for PFM18AAP inhibitors: confirmation of human cathepsin L inhibitors. inhibition, % at 5.96 µM. shares compounds with PfM18AAP inh-1. 2,400 tested, under 10 active. purified cathepsin L1, Z-Leu-Arg-MCA fluorescence;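 active means average inhibition across replicates above the hit cutoff set in the earlier primary screen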
Target sequence (P07711 whole entry, looked up): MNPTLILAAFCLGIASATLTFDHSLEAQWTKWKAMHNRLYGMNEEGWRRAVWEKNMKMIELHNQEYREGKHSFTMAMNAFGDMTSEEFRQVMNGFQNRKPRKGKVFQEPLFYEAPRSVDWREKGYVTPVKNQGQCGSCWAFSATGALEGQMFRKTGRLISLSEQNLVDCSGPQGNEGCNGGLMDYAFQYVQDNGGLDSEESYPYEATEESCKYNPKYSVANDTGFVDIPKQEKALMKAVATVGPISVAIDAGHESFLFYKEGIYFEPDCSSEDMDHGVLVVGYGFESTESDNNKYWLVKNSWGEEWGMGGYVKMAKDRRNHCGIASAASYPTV
Numbers stand for hits; i = inactive; nt = not tested or not shown.

SMILES | PfM18AAP inh-1 | ZTA DNA inh | EBNA-1 inhibitor | ALR inh | core dimer inh | NS3 helicase inh | PfM18AAP inh-2 | CTSL1 confirm
Cc1cc(C)c2c(=O)n(CC(=O)Nc3ccc(Br)c(C)c3)sc2n1 | 60 | i | i | nt | i | i | 41 | i
CCc1nnc(N/N=C/c2ccccc2Cl)n1N | 39 | i | i | i | i | i | i | i
NC(=O)c1ccc(N2CCN(c3ccccc3O)CC2)c([N+](=O)[O-])c1 | 36 | i | i | i | i | i | i | i
CN(C)/N=C/c1ccc([N+](=O)[O-])cc1[N+](=O)[O-] | 34 | i | i | i | i | i | i | i
CCCOc1ccc(/C=C/C(=O)OCC(=O)N(C)c2c(N)n(Cc3ccccc3)c(=O)[nH]c2=O)cc1OCC | nt | i | i | i | i | nt | nt | nt
COc1ccccc1NC(=S)NC(=O)c1ccc(Cn2cc(Br)cn2)cc1 | i | i | i | i | i | i | nt | nt
COc1ccc(N2CCN(C(CNC(=O)c3ccc4c(c3)OCO4)c3ccco3)CC2)cc1 (centres undefined) | i | i | i | i | i | i | nt | nt
O=C(CN1CC(=O)Oc2ccccc21)NCc1ccco1 | 33 | i | i | i | i | i | i | i
O=C(NNc1nc2cc3c(cc2s1)OCO3)c1ccc(F)cc1 | 42 | i | i | nt | i | i | i | i
O=C(COc1ccc(C(=S)N2CCOCC2)cc1Cl)Nc1ccccc1Cl | 42 | i | i | i | i | i | i | i
CCC(=O)N1CCN=C1SCc1ccccc1 | i | i | i | i | i | i | nt | nt
Oc1ccccc1N1CCN(c2ccc3ccccc3n2)CC1 | i | i | i | i | i | i | nt | nt
CCN(CC)CCCn1c2c(c(SCC(=O)Nc3ccc(OC(F)(F)F)cc3)nc1=O)CCC2 | nt | i | i | i | i | nt | nt | nt
Cc1ccc(S(=O)(=O)NCCN2CCOCC2)s1 | i | i | i | i | i | i | nt | nt
Cc1c(F)cccc1NS(=O)(=O)c1ccc2c(c1)c(=O)n(C)c(=O)n2C | i | i | i | i | i | i | nt | nt
CC(C)OC(=O)/C(C#N)=C/c1c[nH]c2ccccc12 | i | i | i | i | i | i | nt | nt
C[C@@H]1NS(=O)(=O)[C@H]2C[C@@H]3C=C[C@]2(O3)[C@H]1OC(=O)Nc1ccc(C(F)(F)F)cc1[N+](=O)[O-] | nt | i | nt | i | nt | nt | nt | nt
BrC(=C\c1ccccc1)/C=N/Nc1ccc2nncn2n1 | 32 | i | i | i | i | i | i | i
COc1ccc(CNC(=O)C2CCN(S(=O)(=O)c3ccc4c(c3)CC(C)N4C(=O)C3CC3)CC2)cc1 (centres undefined) | i | i | i | i | i | i | nt | nt
CC[C@H](C)[C@H](NC(=O)c1ccccc1)C(=O)NC(CC(=O)O)c1ccc(F)cc1 (some centres undefined) | i | i | i | i | i | i | nt | nt
Cc1c(Cl)cccc1NC(=O)[C@@H](NC(=O)c1ccccc1Cl)C(C)C | i | i | i | i | i | i | nt | nt
COCCn1c(SCC(=O)NN2C(=O)NC(C)(c3ccccc3)C2=O)nnc1-c1ccncc1 (centres undefined) | nt | i | nt | i | nt | nt | nt | nt
O=[N+]([O-])c1cc2c(cc1/C=N/NS(=O)(=O)c1ccc(Br)cc1)OCO2 | 50 | i | i | i | i | i | i | i
OCCN1CCN(CC/C=C2/c3ccccc3Sc3ccc(Cl)cc32)CC1 | nt | i | i | i | i | nt | nt | nt
O=C(CCC(=O)OCC(=O)c1ccc([N+](=O)[O-])cc1)NC1CCCCC1 | 34 | i | i | 80 | i | i | i | i
SMILES | PfM18AAP inh-1 | ZTA DNA inh | EBNA-1 inhibitor | ALR inh | core dimer inh | NS3 helicase inh | PfM18AAP inh-2 | CTSL1 confirm
O=C(CNC(=O)c1ccccc1)NCC(=O)OCC(=O)c1ccc([N+](=O)[O-])cc1 | 40 | i | i | 97 | i | i | i | i
CN(C)S(=O)(=O)c1cccc(NC(=S)NN=C(Cc2ccccc2)Cc2ccccc2)c1 | i | i | i | i | i | i | nt | nt
Cc1oc(-c2cccc(Cl)c2)nc1CS(=O)(=O)CC(=O)NCc1ccco1 | i | i | i | i | i | i | nt | nt
Cc1ccc2nc(SCC(=O)c3ccc(Cl)s3)[nH]c2c1 | i | i | i | i | i | i | nt | nt
O=C(COC(=O)c1ccccc1NC(=O)c1ccccc1)c1ccc([N+](=O)[O-])cc1 | 40 | i | i | i | i | i | i | i
Cn1cc(CN2C[C@H]3CC[C@H]2C3)c(-c2ccccc2F)n1 | i | i | i | i | i | i | nt | nt
COc1ccc(Cn2c(N)c(C#N)c3nc4ccccc4nc32)cc1 | i | i | i | i | i | i | nt | nt
O=C(NC(=S)N1CCN(c2ccc([N+](=O)[O-])cc2)CC1)c1ccccc1F | i | i | i | i | i | i | nt | nt
Cc1ccc2sc(C)[n+](CCO)c2c1 | 37 | i | i | i | i | i | i | i
Cn1c(N)c(C(=O)COC(=O)c2ccccc2C(=O)c2ccccc2)c(=O)n(C)c1=O | nt | i | nt | nt | nt | nt | nt | nt
CC(C)c1cc2c(c(O)c1O)[C@@]13CCCC(C)(C)C1CC2OC3=O (some centres undefined) | 68 | i | i | i | i | i | 48 | i
N/C(=N\N=C\c1ccc(O)c(O)c1)c1nonc1N | 43 | i | i | i | i | i | i | i
O=C(NNc1ccc([N+](=O)[O-])cc1)C1CC1c1ccccc1 (centres undefined) | 43 | i | i | i | i | i | i | i
Cc1cccc(NC(=O)c2ccc(S(=O)(=O)N3CCCCC3)cc2)c1 | i | i | i | i | i | i | nt | nt
CCOC(=O)c1c(CN(C)C)n(-c2ccc(C)cc2)c2cc(Br)c(O)cc12 | 38 | i | i | i | i | i | i | i
Cc1ccccc1CN1CCN(CC(=O)NCc2ccco2)C1=O | i | i | i | i | i | i | nt | nt
COc1ccc(-c2nc(CN3CCCC(C(=O)NC4CCCC4)C3)c(C)o2)cc1 (centres undefined) | i | i | i | i | i | i | nt | nt
CCCCn1c(N)c(N(CCOC)C(=O)COC(=O)COc2cccc(C(C)=O)c2)c(=O)[nH]c1=O | nt | i | i | nt | i | nt | nt | nt
Nc1nonc1C(=Nc1ccccc1)NO | 43 | i | i | i | i | i | 31 | i
CCOC(=O)NC1(Nc2ccc(C)cc2)Oc2ccccc2O1 | 58 | i | i | i | i | i | 60 | i
COc1ccc(OCC(=O)N2CCCC(CO)(CCOc3ccccc3)C2)cc1 (centres undefined) | i | i | i | i | i | i | nt | nt
O=C1NC(=O)/C(=C\c2ccc(O)cc2O)S1 | 90 | i | i | 99 | i | i | 86 | i
Oc1c(Br)cc(/C=N/Nc2ccc(Cl)nn2)cc1Br | 34 | i | i | nt | i | i | i | i
Oc1c(C(c2ccccc2)N2CCCCC2)sc2ncnn12 (centres undefined) | 57 | i | i | i | i | i | i | i
CCOC(=O)NC1(NC(C)C)Oc2ccccc2O1 | 80 | i | i | i | i | i | i | i
Cc1csc2c(SCC(=O)NNS(=O)(=O)c3cccc(C(F)(F)F)c3)ncnc12 | 36 | i | i | i | i | i | i | i
Cc1cncn1CCc1nc2c3ccccc3nc(=S)n2[nH]1 | i | nt | nt | nt | nt | i | nt | nt
Nn1cnnc1N/N=C/c1ccccc1C(F)(F)F | 48 | i | i | i | i | i | i | i

From PubChem BioAssay
